The source of these data is ChEMBL document CHEMBL3286319, “Hyafurones, hyapyrrolines, and hyapyrones: polyketides from Hyalangium minutum” (J Nat Prod, 2014).

In one test the test system is Micrococcus luteus. Put plainly: Antibacterial activity against Micrococcus luteus by serial dilution method. The test is classed as functional.
The test system of another test is Staphylococcus aureus. Put plainly: Antibacterial activity against Staphylococcus aureus by serial dilution method. It counts as functional.
The test system of a further test is Escherichia coli. Briefly: Antibacterial activity against Escherichia coli TolC by serial dilution method. The test is classed as functional.
Another test deals with Nocardia. Briefly: Antibacterial activity against Nocardia flava by serial dilution method. The test is classed as functional.
Test [1] has as its system Chromobacterium violaceum. Put plainly: Antibacterial activity against Chromobacterium violaceum by serial dilution method. The test is classed as functional.
The next test has as its system Pseudomonas aeruginosa. Put plainly: Antibacterial activity against Pseudomonas aeruginosa by serial dilution method. It counts as functional.
The next test concerns Mycolicibacterium phlei. Briefly: Antibacterial activity against Mycobacterium phlei by serial dilution method. The test is classed as functional.
For another test, the system named is Mucor hiemalis. Briefly: Antifungal activity against Mucor hiemalis by serial dilution method. It counts as functional. The method in brief:
(§1)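 MIC by 1:1 serial dilution in 96-well microtiter plates. Yeasts and fungi were grown in MYC medium (1.0% glucose, 1.0% phytone peptone, 50 mM HEPES, pH 7.0).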

In test [2] the test system is Schizosaccharomyces pombe. Put plainly: Antifungal activity against Schizosaccharomyces pombe by serial dilution method. It counts as functional. In outline: as §1
The subject of the next test is Rhodotorula glutinis. Put plainly: Antifungal activity against Rhodotorula glutinis by serial dilution method. It counts as functional. In outline: as §1
A further test concerns Wickerhamomyces anomalus. Briefly: Antifungal activity against Pichia anomala by serial dilution method. It counts as functional. Particulars: Hansenula anomala. In outline: as §1
In another test the test system is Candida albicans. Put plainly: Antifungal activity against Candida albicans by serial dilution method. It counts as functional. The method in brief:
as §1

The subject of another test is L929. Briefly: Cytotoxicity against mouse L929 cells by MTT assay. It counts as cell-based.
For another test, the system named is HUVEC. Put plainly: Cytotoxicity against HUVEC by MTT assay. The test is classed as cell-based. To be noted: Homo sapiens.
In test [3] the test system is Trypanosoma brucei rhodesiense. Briefly: Antiparasitic activity against Trypanosoma brucei rhodesiense. It counts as functional, organism-based.
Another test deals with Trypanosoma cruzi. Put plainly: Antiparasitic activity against Trypanosoma cruzi. It counts as functional, organism-based.
The test system of a further test is Leishmania donovani. Put plainly: Antiparasitic activity against Leishmania donovani axenic amastigotes. It counts as functional, organism-based.
Another test relates to Plasmodium falciparum. Briefly: Antiparasitic activity against Plasmodium falciparum K1. It counts as functional, organism-based.

Structures are written as SMILES. Converted amounts (≈) assume the structure as drawn. The source made the active and inactive calls. No cut-off for these calls is given here. A value given as a limit tells only on which side of the number the result lay.

Turning to `CC1=C(O)C(C)O/C(=C/CC(O)\C=C/C=C/C(C)=C/C=C/C(C)C(O)C(C)CCc2ccccc2)C1=O` (stereo not given), the MIC (against Micrococcus luteus; with Staphylococcus aureus; against Escherichia coli; in the test with Nocardia; in test [1]; with Pseudomonas aeruginosa) was greater than 67 µg/mL each time. In addition, the MIC is greater than 67 µg/mL against Mycolicibacterium phlei; no more than 67 µg/mL in the test with Mucor hiemalis (read-out: MIC); greater than 67 µg/mL in [2]; greater than 67 µg/mL in the test with Rhodotorula glutinis; greater than 67 µg/mL in the test with Wickerhamomyces anomalus; greater than 67 µg/mL with Candida albicans.
On to `CC(/C=C/CCCC/C=C/c1oc(=O)c(C)c(O)c1C)=C\C=C\C(C)C(O)C(C)CCc1ccccc1` (stereo not given), for which the MIC was greater than 67 µg/mL in the test on Micrococcus luteus; greater than 67 µg/mL in the test on Staphylococcus aureus; greater than 67 µg/mL in the test on Escherichia coli; 16.6 µg/mL (≈ 32.9 µM) with Nocardia (read-out: MIC); greater than 67 µg/mL in test [1]; greater than 67 µg/mL against Pseudomonas aeruginosa. Moreover, the MIC against Mycolicibacterium phlei is greater than 67 µg/mL; with Mucor hiemalis (read-out: MIC), 33.3 µg/mL (≈ 66 µM); in [2], greater than 67 µg/mL; in the test with Rhodotorula glutinis, greater than 67 µg/mL; with Wickerhamomyces anomalus, greater than 67 µg/mL; against Candida albicans, greater than 67 µg/mL. Moreover, the IC50 in the test with L929 came out at 22 µM.
Consider `CC1=C(CC(O)CC(O)\C=C/C=C/C(C)=C/C=C/C(C)C(O)C(C)CCc2ccccc2)[N+](C)(CCO)C(C)(O)C1=O` (stereo not given), for which the MIC (with Micrococcus luteus; in the test on Staphylococcus aureus; in the test with Escherichia coli; in the test with Nocardia (read-out: MIC); in [1]; with Pseudomonas aeruginosa) was greater than 67 µg/mL throughout. The MIC (in the test with Mycolicibacterium phlei; in the test with Mucor hiemalis (read-out: MIC); in test [2]; in the test on Rhodotorula glutinis; with Wickerhamomyces anomalus; in the test with Candida albicans) was greater than 67 µg/mL each time.
In the case of `CC1=C(CC(O)CC(O)/C=C/C=C/C(C)=C/C=C/C(C)C(O)C(C)CCc2ccccc2)OC(C)(O)C1=O` (stereo not given), the MIC (against Micrococcus luteus; against Staphylococcus aureus; with Escherichia coli; against Nocardia; in test [1]; against Pseudomonas aeruginosa) was greater than 67 µg/mL throughout. The minimal inhibitory concentration (MIC) (in the test with Mycolicibacterium phlei; against Mucor hiemalis; in [2]; with Rhodotorula glutinis; against Wickerhamomyces anomalus; in the test on Candida albicans) was greater than 67 µg/mL in each case.
With `CC1=C(CC(O)CC(O)\C=C/C=C/C(C)=C/C=C/C(C)C(O)C(C)CCc2ccccc2)N(CCO)C(C)(O)C1=O` (stereo not given), the MIC (against Micrococcus luteus; with Staphylococcus aureus; against Escherichia coli; with Nocardia; in test [1]; against Pseudomonas aeruginosa) was greater than 67 µg/mL throughout. Moreover, the MIC (in the test on Mycolicibacterium phlei; against Mucor hiemalis; in [2]; against Rhodotorula glutinis; against Wickerhamomyces anomalus; with Candida albicans) was greater than 67 µg/mL throughout.
Turning to `CC1=C(/C=C/CC(O)\C=C/C=C/C(C)=C/C=C/C(C)C(O)C(C)CCc2ccccc2)OC(C)(O)C1=O` (stereo not given), the MIC against Micrococcus luteus is greater than 67 µg/mL; against Staphylococcus aureus it was greater than 67 µg/mL; against Escherichia coli, greater than 67 µg/mL; in the test on Nocardia (read-out: MIC) it was 8.3 µg/mL (≈ 16.4 µM); in test [1] it was greater than 67 µg/mL; against Pseudomonas aeruginosa, greater than 67 µg/mL. Besides, the MIC (in the test with Mycolicibacterium phlei; against Mucor hiemalis; in test [2]; in the test with Rhodotorula glutinis; in the test on Wickerhamomyces anomalus; against Candida albicans) was greater than 67 µg/mL throughout.
With `CC1=C(CC(O)CC(O)\C=C/C=C/C(C)=C/C=C/C(C)C(O)C(C)CCc2ccccc2)OC(C)(O)C1=O` (stereo not given), the MIC (in the test with Micrococcus luteus; against Staphylococcus aureus; in the test on Escherichia coli; in the test on Nocardia; in [1]; in the test on Pseudomonas aeruginosa) was greater than 67 µg/mL throughout. The MIC (against Mycolicibacterium phlei; against Mucor hiemalis; in test [2]; in the test with Rhodotorula glutinis; in the test on Wickerhamomyces anomalus; with Candida albicans) was greater than 67 µg/mL each time. Moreover, in the test on HUVEC, the IC50 turned out to be 2.67 µM. Further, the outcome (in [3]; with Trypanosoma cruzi; with Leishmania donovani; in the test with Plasmodium falciparum) was inactive.
